Assay results taken from PMC4475676 (Biochemistry, 2015).

Key:
peptide substrate [1] = assay: NMR titration binding affinity
In short: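 500 μM 15N-labeled wild-type or mutant protein titrated with 0, 0.1, 0.2, 0.5, 1 and 2 mM peptide. 15N HSQC recorded at 900 MHz. Shift changes of perturbed peaks were fit individually to a quadratic single-site binding equation. Peaks fitting with r² > 0.99 (fast exchange) were then fit globally for one KD per protein. Protein and peptide were in 50 mM Na2HPO4, 1 mM DTT, 1 mM EDTA, pH 6.5.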

peptide substrate [2] = assay: ZZ-exchange NMR catalytic efficiency; assay type: biochemical
In short: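 ZZ-exchange NMR used 1 mM 15N-labeled peptide with unlabeled enzyme, 20 μM at 0–20 °C or 1 μM at 30–45 °C. kex_eff came from time-dependent cross-peak build-up, with fit errors from a single experiment. Catalytic-Arg mutants used 100 μM protein at 30 °C with a 0.768 s mixing time. For these, the cis-peak to cross-peak intensity ratio stood in for turnover.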

[3] = denatures entirely; cited from earlier work
CypA = conditions: cited from earlier work
GeoCyp = conditions: cited from earlier work

CypA^A103R: CypA swap mutant, Ala 103 to Arg
effect of swap mutation on peptide binding (peptide substrate [1]; relative to wild type, NMR titration): strengthened
effect of swap mutation on catalytic efficiency (peptide substrate [2]; relative to wild type, ZZ-exchange, 20 μM protein): less

CypA^R55A: CypA with mutation of the catalytic arginine Arg 55 to alanine
catalysis after mutation of catalytic arginine (peptide substrate [2]; 100 μM protein, 1 mM peptide, 30 °C): nearly, but not entirely, ablates catalysis

CypA^WT: prototypical human cyclophilin A, mesophilic peptidyl-prolyl isomerase
temperature dependence of binding affinity for the peptide (peptide substrate [1]): highly temperature-dependent
turnover at 45 °C compared between CypA and GeoCyp (peptide substrate [2]; 45 °C, 1 μM protein, 1 mM peptide): comparable rate
Tm / denaturation temperature [3]: 51 °C

GSFGPDLRAGD [peptide substrate]
isomerization of G-P peptide bond by CypA (CypA): readily isomerized
isomerization of G-P peptide bond by GeoCyp (GeoCyp): readily isomerized
